High-throughput results deposited in PubChem by several laboratories.
SENP1 inh = human SENP1 catalytic domain inhibitors, primary screen, biochemical, FRET, uHTS | 360,000 compounds, 0.21% hits | recombinant SENP1 catalytic domain, CyPet-SUMO1-YPet FRET cleavage | inhibition, % at 10 µM | Sentrin-specific protease 1 (Homo sapiens), Q9P0U3;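 active means inhibition at least 30% at 10 µM, raw YFP signal under a set limit, fluorescence ratio 0.5 to 1.5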
Target sequence (Q9P0U3 419-644 limits assumed): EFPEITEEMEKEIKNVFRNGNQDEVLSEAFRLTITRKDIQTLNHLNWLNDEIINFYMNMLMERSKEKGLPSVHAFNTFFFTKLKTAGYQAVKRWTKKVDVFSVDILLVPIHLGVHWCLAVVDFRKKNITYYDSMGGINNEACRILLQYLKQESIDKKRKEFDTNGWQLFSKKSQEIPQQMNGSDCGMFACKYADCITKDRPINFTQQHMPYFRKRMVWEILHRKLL
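Material – human SENP1 catalytic domain · Input – SENP1 enzyme, 20 pM final · Compound dosing – single concentration of 10 µM compound, 0.5% DMSO final · Timing – enzyme reaction for 50 min at room temperature, dark · Measured by – FRET fluorescence in CFP and YFP emission channels · Control set – no-enzyme wells low, DMSO-plus-enzyme wells high control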
Pemphigus Ab inh = inhibitors of pemphigus antibody binding to DSG3, primary screen, biochemical, bead-based, flow cytometry, scFv-GFP; Desmoglein-3 (Homo sapiens), P32926; binding (percent of control), % at 10 µM; DSG3-coupled beads, scFv-anti-DSG3-GFP binding; active compounds read low; AID 588358, 2011; 310,000 compounds, 0.48% hits;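 active means binding more than 3 SD below its plate's average and above zero; inconclusive means below that plate limit but binding exactly zero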;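 further: hits lower antibody fragment binding to DSG3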
H9c2 protect = cardioprotection against H2O2-induced cell death, primary screen, uHTS, H9c2 cells, ATPLite luminescence; H9c2 cardiomyocytes, H2O2 injury protection, 2 h; 360,000 compounds, 0.63% hits; AID 588492, 2011; protection from H2O2 cell death, % at 20 µM;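 active means compounds giving at least 50% protection of heart cells from peroxide-induced death in the single-dose screen, raw or plate-pattern-corrected value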
Myeloid diff 2 = induction of myeloid progenitor differentiation, primary screen, cell-based, flow cytometry, MLPCN library; ER-HoxA9 myeloid progenitors, lysozyme-GFP differentiation; calls only at 10 µM; 360,000 compounds, 1% hits; AID 624256, 2012;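 active means normalized GFP-positive differentiation at or above the plate's own cutoff, the solvent-only control mean plus 3 SD; inconclusive means no clear call, values can overlap the other calls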;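 further: cells exposed to compound for four days before flow analysis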
Granule exo inh = LAMP-1 surface exposure blockers, TALL-104 cells – cell-based, flow cytometry, MLPCN library, primary screen. TALL-104 LAMP-1 surface exposure; cells stimulated with thapsigargin and PMA. inhibition, % at 10 µM. 360,000 compounds, 0.66% hits. AID 651702, 2012;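 active means inhibition above about 55%, limit read from the data; inconclusive means no clear call, values can overlap the other calls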
HNF4A DNA FP = change in binding of human HNF4A to DNA, primary screen, biochemical, fluorescence polarization, FITC-DNA. 1 h. activity change, % at 10 µM. 360,000 compounds, 0.3% hits; in the data active means activity change above about 30%, passing the limit was not always enough
Myeloid diff CP1 = inducers of myeloid progenitor differentiation, confirmation, cell-based, GFP/Mac1 flow cytometry, cherry pick 01; shares compounds with Myeloid diff 2; ER-HoxA9 myeloid progenitors, GFP/Mac1 double-positive flow; calls only; 2,300 compounds, 2% hits;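 active means share of green or green-and-red cells above 9 and 9% in run 1 or 4 and 3% in run 2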
GFP autofluor = counter-screen for myeloid differentiation promoters: compound fluorescence | shares compounds with Myeloid diff 2 | ER-HoxA9 myeloid progenitors, no estrogen, GFP autofluorescence flow cytometry; vehicle wells 0%, positive control 100% | fluorescence response, % (concentration not given with the values) | 2,300 compounds, 7.4% hits | AID 651707;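 active means over 5% cells positive for green fluorescent reporter, or over 2% positive for both it and APC stain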
Numbers stand for hits; n = inactive; u = inconclusive; x = no result shown; + = active, no number. Sampled rows, rich in hits. Any-hit rate of the full collection: about 3%.

SMILES	SENP1 inh	Pemphigus Ab inh	H9c2 protect	Myeloid diff 2	Granule exo inh	HNF4A DNA FP	Myeloid diff CP1	GFP autofluor
C=CC[N+]1(CC#Cc2ccccc2)CCCC1	n	n	n	+	n	n	n	n
COc1ccc(-c2csc(C(NC(C)=O)c3cccc(F)c3)n2)cn1 (centres undefined)	n	x	n	+	n	n	n	n
COc1ccc(-c2csc(NC3CCCCC3)n2)c(OC)c1	n	n	n	+	n	n	n	n
O=C(/C=C/c1cccc(F)c1)Nc1cc(S(=O)(=O)N2CCOCC2)ccc1Cl	n	n	n	n	n	n	n	n
COc1ccc(NC(=S)N2CCC3CC2c2c(Cl)cccc23)c(OC)c1 (centres undefined)	n	x	n	+	n	n	+	n
O=C(COC(=O)c1ccc2ncsc2c1)Nc1cc([N+](=O)[O-])ccc1Cl	n	n	n	n	n	n	x	x
O=C(CSc1ccc2ccccc2n1)N/N=C/c1ccc(O)cc1	n	n	n	n	n	n	x	x
Oc1cccc(C=Nc2cccc3ccccc23)c1O	n	n	n	n	n	n	x	x
COc1ccc(/C=C2\CCC/C(=C\C=N\N(C)C)C2=O)cc1	n	n	n	n	n	n	x	x
COC(=O)c1c(-c2ccccc2)nn(-c2ccccc2)c1C(=O)OC	n	n	n	n	n	n	x	x
CC(SCCc1ccccn1)C(=O)O (centres undefined)	n	x	n	n	n	n	n	n
Cc1ccc(S(=O)(=O)N2CCN(C(=O)CN3CCN(c4ccc(O)cc4)CC3)CC2)cc1	n	n	n	+	n	n	n	n
CC(=O)Nc1ccc(Nc2nc(C)c([N+](=O)[O-])c(Nc3ccccc3)n2)cc1	n	n	n	n	n	n	x	x
C#CCOCCOCCOCCNc1nc(N2CCOCC2)nc(N2CCN(C(=O)[C@H](CCC(=O)O)n3cc(C(N)Cc4ccc(O)cc4)nn3)CC2)n1 (some centres undefined)	n	n	n	n	n	n	x	x
CC(=O)Nc1cc(-c2ccc(C(=O)NC3CC3)cc2)cn2c(-c3cccc(C(F)(F)F)c3)cnc12	n	x	n	n	n	n	x	x
CNS(=O)(=O)c1cc(NC(=O)CCNC(=O)c2ccco2)ccc1C	n	x	n	n	n	n	x	x
Cc1ccc(S(=O)(=O)N2C[C@H]3C(=O)C[C@@H](c4ccccc4)N(S(=O)(=O)c4ccc(Br)cc4)[C@H]3C[C@H]2c2ccccc2)cc1	n	x	n	+	n	n	n	n
CN(C)S(=O)(=O)c1cccc(NC(=O)COC(=O)c2cccn2C)c1	n	n	n	n	n	n	x	x
Cc1ccc(OCCNC(=O)c2ccc3ccccc3n2)cc1	n	n	n	n	n	n	x	x
CCNC(=O)/C(C#N)=C/c1c(N(Cc2ccccc2)Cc2ccccc2)nc2ccccn2c1=O	n	n	73	+	n	n	n	n
O=C(Nc1ccc(F)cc1)C(c1ccncc1)N1CCN(CC(=O)N2CCCC2)CC1 (centres undefined)	n	x	x	n	n	n	x	x
COc1ccc2cc(CN(CCc3ccccc3)Cc3nnnn3CC3CCCO3)c(=O)[nH]c2c1 (centres undefined)	n	n	n	n	n	n	x	x
Cc1cc2nc(/C(C#N)=C\c3ccc(-c4ccccc4C(=O)O)o3)[nH]c2cc1C	n	n	n	n	n	n	n	n
COc1cc(NC(=O)COC(=O)/C=C/c2ccccc2Cl)cc(OC)c1	n	n	n	n	n	n	n	n
CCOC(=O)N1CCN(C(=O)CNC(=O)c2ccc(Br)cc2)CC1	n	n	n	n	n	n	x	x
SMILES	SENP1 inh	Pemphigus Ab inh	H9c2 protect	Myeloid diff 2	Granule exo inh	HNF4A DNA FP	Myeloid diff CP1	GFP autofluor
C[C@H]1CN([C@@H](C)CO)C(=O)CCCn2cc(nn2)CO[C@@H]1CN(C)C(=O)Nc1ccc(F)cc1	n	n	n	n	n	n	x	x
COC(=O)c1c(C)[nH]c(C(=O)/C=C/c2ccc(C)cc2)c1C	n	n	n	n	n	n	x	x
O=C(NCc1ccc2c(c1)OCO2)c1cccs1	n	n	n	n	n	n	x	x
CC(=O)Nc1cc(-c2ccc(CO)cc2)cn2c(-c3ccc(F)c(Cl)c3)cnc12	n	x	n	+	n	n	n	n
COc1ccc(C2=NOC(Cn3nc(C(=O)NCc4cccs4)cc3-c3ccccc3)C2)cc1 (centres undefined)	n	n	n	n	n	n	x	x
CC(=O)O[C@]1(C(C)=O)CC[C@H]2[C@@H]3C=C(Cl)C4=CC(=O)CC[C@]4(C)[C@H]3CC[C@@]21C	n	n	n	n	n	n	n	n
CC(C)(C)c1ccc(S(=O)(=O)NCCOCC(F)(F)C(F)F)cc1	n	n	n	+	n	n	n	n
CC1CN(C(=O)COC(=O)c2cccc(S(=O)(=O)N3CCc4ccccc43)c2)CC(C)O1 (centres undefined)	n	n	n	n	n	n	x	x
COc1ccc(N(S(=O)(=O)c2ccccc2)S(=O)(=O)c2ccccc2)c(N)c1	n	n	n	n	n	n	x	x
Cc1ccc(C(=O)NC2CCC(C)CC2)o1 (centres undefined)	n	n	n	n	n	n	x	x
CCCn1c(SCC(=O)Nc2ccccc2Cl)nc(O)cc1=O	n	n	n	n	n	n	n	n
COc1ccc(CNC(=O)Cn2c(=O)oc3ccccc32)cc1OC	n	n	n	n	n	n	n	n
O=C(Nc1ccccc1)c1ccc(-c2ccc(Br)cc2)o1	n	n	n	n	n	n	x	x
O=C(O)CN(c1ccccn1)S(=O)(=O)c1ccc(Cl)cc1	n	x	n	+	n	n	n	n
CCN(CC)C(=O)CSc1nnc(COc2ccc(OC)cc2)n1N	n	n	n	n	n	n	x	x
O=C(NCCc1ccccc1)c1ccccc1NS(=O)(=O)N1CCCC1	n	n	n	n	n	n	n	n
COCCCNC(=O)C(Cc1ccccc1)NS(=O)(=O)c1ccc2c(c1)c(=O)n(C)c(=O)n2C (centres undefined)	n	n	n	n	n	n	x	x
Cc1ccc2nsnc2c1S(=O)(=O)N(Cc1ccco1)Cc1cc2ccc(C)c(C)c2[nH]c1=O	n	x	n	n	n	n	x	x
COc1ccc2c(c1)[nH]c(=O)c1sc3ccccc3c12	n	n	n	n	n	n	x	x
O=c1[nH]c2ccccc2n2c(C(F)(F)F)nnc12	n	n	n	+	n	n	n	5.7
COc1cccc(-c2csc3ncnc(Sc4nnnn4C)c23)c1	n	n	n	x	n	n	x	x
